Laboratory results taken from ChEMBL document CHEMBL2331242, “Amberlite IR-120H catalyzed MCR: design, synthesis and crystal structure analysis of 1,8-dioxodecahydroacridines as potential inhibitors of sirtuins” (Bioorg Med Chem Lett, 2013).

Biological target: NAD-dependent histone deacetylase SIR2 (Saccharomyces cerevisiae S288c) (UniProt P06700)
Assay: Inhibition of yeast TEL::-URA3 Sir2 assessed as growth inhibition of yeast at 50 uM after 24 to 48 hrs
Summary of the method: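 Yeast cell-based reporter silencing screen for Sir2, the yeast homologue of SIRT1. Strain TEL::URA3 (MATα ura3-52 lys2-801 ade2-101 trpΔ63 his3Δ200 leu2-Δ1 TEL adh4::URA3) carries URA3 inserted at a telomeric locus, where Sir2 silences it. Inhibition was scored as inhibition of growth of this strain in the presence of 5-fluoroorotic acid. Compounds were tested at 50 µM, with splitomicin as the reference inhibitor.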

NAD-dependent histone deacetylase SIR2 (Saccharomyces cerevisiae S288c), sequence (P06700 whole entry): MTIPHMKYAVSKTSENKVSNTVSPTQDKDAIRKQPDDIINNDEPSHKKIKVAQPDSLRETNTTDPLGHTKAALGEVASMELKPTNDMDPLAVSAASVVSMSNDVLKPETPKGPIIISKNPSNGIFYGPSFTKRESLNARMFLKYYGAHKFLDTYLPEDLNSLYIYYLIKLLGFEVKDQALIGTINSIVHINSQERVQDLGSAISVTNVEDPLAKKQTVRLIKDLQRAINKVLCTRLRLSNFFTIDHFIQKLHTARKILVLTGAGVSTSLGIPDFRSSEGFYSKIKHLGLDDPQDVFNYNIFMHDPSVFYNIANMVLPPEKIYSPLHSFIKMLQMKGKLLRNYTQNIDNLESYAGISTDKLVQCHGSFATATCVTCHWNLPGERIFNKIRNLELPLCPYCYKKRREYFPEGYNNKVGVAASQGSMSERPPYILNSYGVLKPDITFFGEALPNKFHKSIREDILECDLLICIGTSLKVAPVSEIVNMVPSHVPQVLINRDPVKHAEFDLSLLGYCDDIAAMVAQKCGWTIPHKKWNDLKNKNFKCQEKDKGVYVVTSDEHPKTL

**Q.** How did the inhibition turn out when `CC1(C)CC(=O)C2=C(C1)N(c1ccc(I)cc1)C1=C(C(=O)CC(C)(C)C1)C2c1cccc([N+](=O)[O-])c1` was run?
**A.** 35.2%

**Q.** Which inhibition does the source give for `CC1(C)CC(=O)C2=C(C1)N(c1ccccc1)C1=C(C(=O)CC(C)(C)C1)C2c1ccccc1O` here?
**A.** 15.6%

**Q.** For `CC1(C)CC(=O)C2=C(C1)N(c1ccc(Cl)cc1)C1=C(C(=O)CC(C)(C)C1)C2c1cccc([N+](=O)[O-])c1`, which inhibition is on record?
**A.** 29.2%

**Q.** Which inhibition does the source give for `Cc1ccc(N2C3=C(C(=O)CC(C)(C)C3)C(c3cccc(O)c3)C3=C2CC(C)(C)CC3=O)cc1` here?
**A.** 30.2%

**Q.** `CC1(C)CC(=O)C2=C(C1)N(c1ccc(F)cc1)C1=C(C(=O)CC(C)(C)C1)C2c1cccc(F)c1` was tested. Which inhibition did it give?
**A.** 28.4%

**Q.** `CC1(C)CC(=O)C2=C(C1)N(c1ccc(Br)cc1)C1=C(C(=O)CC(C)(C)C1)C2c1cccc(O)c1` was tested. Which inhibition did it give?
**A.** 32.5%

**Q.** How did the inhibition turn out when `CC1(C)CC(=O)C2=C(C1)N(c1ccc(C(F)(F)F)cc1)C1=C(C(=O)CC(C)(C)C1)C2c1cccc(O)c1` was run?
**A.** 28.5%

**Q.** With `CC(=O)c1ccc(N2C3=C(C(=O)CC(C)(C)C3)C(c3cccc(O)c3)C3=C2CC(C)(C)CC3=O)cc1` as the compound, how does the inhibition read?
**A.** 12.8%

**Q.** `CC1(C)CC(=O)C2=C(C1)N(c1ccc(I)cc1)C1=C(C(=O)CC(C)(C)C1)C2c1cccs1` was tested. Which inhibition did it give?
**A.** 13%

**Q.** With `CC1(C)CC(=O)C2=C(C1)N(c1ccc(F)cc1)C1=C(C(=O)CC(C)(C)C1)C2c1cccc(O)c1` as the compound, how does the inhibition read?
**A.** 33.5%

**Q.** `CC1(C)CC(=O)C2=C(C1)N(c1ccccc1I)C1=C(C(=O)CC(C)(C)C1)C2c1cccc(O)c1` was tested. Which inhibition did it give?
**A.** 23.7%

**Q.** For `CC1(C)CC(=O)C2=C(C1)N(c1ccc(C#N)cc1)C1=C(C(=O)CC(C)(C)C1)C2c1cccc(O)c1`, which inhibition is on record?
**A.** 17.9%

**Q.** For `CC1(C)CC(=O)C2=C(C1)N(c1ccc(Br)cc1)C1=C(C(=O)CC(C)(C)C1)C2c1ccc2ccccc2c1`, which inhibition is on record?
**A.** 10.6%

**Q.** With `CC1(C)CC(=O)C2=C(C1)N(c1ccc(I)cc1)C1=C(C(=O)CC(C)(C)C1)C2c1cccc(O)c1` as the compound, how does the inhibition read?
**A.** 41.1%

**Q.** With `CCOC(=O)c1c(N2C3=C(C(=O)CC(C)(C)C3)C(c3cccs3)C3=C2CC(C)(C)CC3=O)sc2c1CCCC2` as the compound, how does the inhibition read?
**A.** 16.2%
